{"source": "ChEMBL document CHEMBL2176871", "about": "“Development of ligands at γ-aminobutyrric acid type A (GABAA) receptor subtype as new agents for pain relief” (Bioorg Med Chem, 2011)", "key": {"[1]": {"test": "Displacement of [3H]Ro151788 from GABA(A)/BzR in bovine cerebral cortex membrane", "format": "cell membranes, Bos taurus", "how_it_was_run": "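Bovine cerebral cortex membranes in 50 mM Tris-citrate pH 7.4; [3H]flumazenil displacement. Compounds first tested at a fixed 10 µM; Ki determined only when inhibition exceeded 80%, using at least six concentrations. Five experiments run in triplicate; IC50 obtained by iterative curve fitting and converted to Ki with the Cheng–Prusoff equation.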"}, "Mus musculus [2]": {"test_system": "Mus musculus", "test": "Analgesic activity in Swiss albino mouse abdominal constriction model assessed as decrease in number of acetic acid-induced writhing at 10 to 30 mg/kg, po after 30 mins", "format": "functional, organism-based", "settings": "Abdomen", "how_it_was_run": "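Male Swiss albino mice (23–30 g). Compounds given po in 1% CMC vehicle 30 min before the test. Acetic acid 0.6% injected i.p. at 10 ml/kg. Stretching movements were counted for 10 min, starting 5 min after the acetic acid injection. 8–15 mice per group.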"}, "Mus musculus [3]": {"test_system": "Mus musculus", "test": "Anticonvulsant activity in Swiss albino mouse […] assessed as protection against intraperitoneally administered pentylenetetrazol-induced seizures at 30 mg/kg, po after 30 mins", "format": "functional", "how_it_was_run": "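Male Swiss albino mice. Compounds given po and PTZ 90 mg/kg injected 30 min later; PTZ was dissolved in 0.9% NaCl saline. Clonic generalized convulsions were recorded over 30 min. Each value is the mean of 10 mice. The methods give the PTZ route as s.c. and the table footnote gives it as ip.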"}, "Mus musculus [4]": {"test_system": "Mus musculus", "test": "Antihyperalgesic activity against streptozotocin-induced hyperalgesia in Swiss albino mouse […] assessed as licking latency time at 30 mg/kg, po after 45 mins by hot plate test (reference value: 9.2 +/- 0.8 secs)", "format": "functional"}, "Mus musculus [5]": {"test_system": "Mus musculus", "test": "Antihyperalgesic activity Swiss albino mouse […] assessed as licking latency time at 30 mg/kg, po after 15 mins by hot plate test (reference value: 17.9 +/- 1.1 secs)", "format": "functional", "how_it_was_run": "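Hot plate at 52.5 ± 0.1 °C in non-diabetic male Swiss mice. Latency to licking of fore or hind paws was timed before dosing and every 15 min up to 60 min after oral dosing. Mice with pretest latencies below 12 s or above 18 s were excluded. Cut-off was 45 s.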"}, "Rattus norvegicus [6]": {"test_system": "Rattus norvegicus", "test": "Antinociceptive activity in Sprague-Dawley rat mononeuropathy pain model assessed as increase in injured paw pressure at 30 mg/kg, po after 45 mins by paw pressure test relative to non-treated control", "format": "functional", "how_it_was_run": "(§1)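 Chronic constriction injury: loose ligatures placed on the common sciatic nerve under chloral hydrate; contralateral sham dissection. Tested 14 days after surgery. Paw pressure applied at 32 g/s; threshold taken as the force causing the first struggle; cut-off 250 g; pretest outliers (<40 g or >75 g) excluded. Oral dosing in 10 ml/kg; read at 15, 30 and 45 min; compared with a CMC-treated group.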"}, "Rattus norvegicus [7]": {"test_system": "Rattus norvegicus", "test": "Antinociceptive activity in Sprague-Dawley rat mononeuropathy pain model assessed as increase in injured paw pressure at 1 mg/kg, po after 45 mins by paw pressure test relative to non-treated control", "format": "functional", "how_it_was_run": "as §1"}, "Rattus norvegicus [8]": {"test_system": "Rattus norvegicus", "test": "Toxicity in Sprague-Dawley rat mononeuropathy pain model assessed as effect on contralateral paw pressure at 30 mg/kg, po after 30 mins by paw pressure test", "format": "organism-based", "set-up": "dose 30 mg/kg, route oral", "settings": "in vivo, 0.5 h", "how_it_was_run": "(§2)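 Same sciatic-ligation rat model, 14 days after surgery. Threshold measured on the non-operated contralateral hind paw by analgesimeter at 32 g/s; first-struggle endpoint; 250 g cut-off; pretest rats outside 40–75 g rejected. Compound given po in 10 ml/kg; readings at 15, 30 and 45 min.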"}, "Rattus norvegicus [9]": {"test_system": "Rattus norvegicus", "test": "Toxicity in Sprague-Dawley rat mononeuropathy pain model assessed as effect on contralateral paw pressure at 30 mg/kg, po after 15 mins by paw pressure test", "format": "organism-based", "set-up": "dose 30 mg/kg, route oral", "settings": "in vivo, 0.25 h", "how_it_was_run": "as §2"}}, "note": "Active and inactive are the calls of the source.", "data": [{"smiles": "Cc1cnn2c1n[n+]([O-])c1ccc(OCc3ccccc3)cc12", "values": [{"measurement": "Ki", "setting": "[1]", "value": 4.66, "unit": "nM"}, {"measurement": "Activity", "setting": "Mus musculus [2]", "value": "inactive"}, {"measurement": "Activity", "setting": "Mus musculus [3]", "value": 10, "unit": "%"}, {"measurement": "Time", "setting": "Mus musculus [4]", "value": 18.8, "unit": "s"}, {"measurement": "Time", "setting": "Mus musculus [5]", "value": 17.2, "unit": "s"}, {"measurement": "Activity", "setting": "Rattus norvegicus [6]", "value": 35.2, "unit": "g"}, {"measurement": "Activity", "setting": "Rattus norvegicus [7]", "value": 30.8, "unit": "g"}, {"measurement": "Activity", "setting": "Rattus norvegicus [8]", "value": 63.8, "unit": "g"}, {"measurement": "Activity", "setting": "Rattus norvegicus [9]", "value": 62.7, "unit": "g"}]}]}
